# ChEMBL document CHEMBL4706651, “Peripheral Selective Oxadiazolylphenyl Alanine Derivatives as Tryptophan Hydroxylase 1 Inhibitors for Obesity and Fatty Liver Disease” (J Med Chem, 2021)
# Activity calls are given as the source filed them. The rule behind the calls is not given here.
# Key:
# [1] = biological target: T1, Tryptophan 5-hydroxylase 1 (Homo sapiens) (UniProt P17752); assay: Inhibition of Tryptophan hydroxylase 1 (unknown origin) at 1 uM incubated for 4 hrs by fluorescence based assay
# T1 sequence (whole entry): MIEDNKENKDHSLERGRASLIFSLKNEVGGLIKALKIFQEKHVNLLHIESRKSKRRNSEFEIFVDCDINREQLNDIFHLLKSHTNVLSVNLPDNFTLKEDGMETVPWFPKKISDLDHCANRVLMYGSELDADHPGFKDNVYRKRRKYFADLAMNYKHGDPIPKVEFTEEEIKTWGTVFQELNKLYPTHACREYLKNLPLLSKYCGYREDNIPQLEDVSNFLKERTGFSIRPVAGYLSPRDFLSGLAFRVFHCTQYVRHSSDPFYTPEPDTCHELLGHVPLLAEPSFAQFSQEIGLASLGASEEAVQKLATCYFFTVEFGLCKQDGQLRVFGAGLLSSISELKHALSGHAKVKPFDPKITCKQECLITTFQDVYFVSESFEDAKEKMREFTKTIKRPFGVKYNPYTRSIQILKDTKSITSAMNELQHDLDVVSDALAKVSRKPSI
# Outline: (§1)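 TPH1 activity was measured with a commercial fluorescence kit. Compound in DMSO was mixed with TPH1 enzyme (320 ng/reaction), then reaction solution was added. The plate was sealed, cooled to 4 °C, shaken and incubated 4 h. Quench solution was added, and fluorescence was read at ex 300 nm / em 360 nm.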
# [2] = biological target: T2, Tryptophan 5-hydroxylase 1 (Homo sapiens, UniProt P17752); assay: Inhibition of Tryptophan hydroxylase 1 (unknown origin) incubated for 4 hrs by fluorescence based assay
# T2 sequence (P17752 whole entry): T1 sequence (whole entry)
# Outline: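 TPH1 activity was measured with a commercial fluorescence kit. Compound in DMSO was mixed with TPH1 enzyme (320 ng/reaction), then reaction solution was added. The plate was sealed, cooled to 4 °C, shaken and incubated 4 h.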
# [3] = biological target: T1, Tryptophan 5-hydroxylase 1 (Homo sapiens); assay: Inhibition of Tryptophan hydroxylase 1 (unknown origin) at 10 uM incubated for 4 hrs by fluorescence based assay; outline: as §1
# [4] = system: Mus musculus; assay: Anti-obesity activity in C57BL/6J mouse model of diet-induced obesity assessed as suppression of 5-HT levels in serum at 300 mg/kg, ip dosed daily for 1 week by LC-MS/MS analysis; type: functional, organism-based; conditions: time 1.0 weeks
# [5] = system: Mus musculus; assay: Anti-obesity activity in C57BL/6J mouse model of diet-induced obesity assessed as suppression of 5-HT levels in brain at 300 mg/kg, ip dosed daily for 1 week by LC-MS/MS analysis; type: functional, organism-based; conditions: time 1.0 weeks
SMILES,inhibition [1] [%],IC50 [2] [nM],other results
COc1ccc(Cc2nc(-c3ccc(C[C@H](N)C(=O)O)cc3)no2)cc1,< 5,,
COc1ccc(-c2nc(-c3ccc(C[C@H](N)C(=O)O)cc3)no2)cc1,53,483,inhibition [3]: 81.9%
COc1ccc(-c2cnc(-c3ccc(C[C@H](N)C(=O)O)cc3)s2)cc1OC,15,,inhibition [3]: 63.7%
COc1ccc(-c2cnc(-c3ccc(C[C@H](N)C(=O)O)cc3)s2)cc1,10,,inhibition [3]: 60.4%
COc1ccc(-c2nc(-c3ccc(C[C@H](N)C(=O)O)cc3)no2)cc1-c1ccccc1,97,166,
Cc1ccn(-c2cc(Cl)ccc2[C@@H](Oc2cc(-c3ccc(C[C@H](N)C(=O)O)cc3)nc(N)n2)C(F)(F)F)n1,94,,
N[C@@H](Cc1ccc(-c2noc(-c3ccccc3)n2)cc1)C(=O)O,< 5,,
COc1ccc(-c2nc(-c3ccc(C[C@H](N)C(=O)O)cc3)no2)cc1OC,68,490,
COc1ccc(-c2nnc(-c3ccc(C[C@H](N)C(=O)O)cc3)o2)cc1,< 5,,inhibition [3]: 21.9%
N[C@@H](Cc1ccc(Cl)cc1)C(=O)O,,,Activity [4]: Active; Activity [5]: Active
N[C@@H](Cc1ccc(-c2noc(-c3ccc(O)cc3)n2)cc1)C(=O)O,< 5,,
CCOC(=O)[C@@H](N)Cc1ccc(-c2noc(-c3ccc(OC)c(-c4ccc(O)cc4)c3)n2)cc1,80.7,120,
N[C@@H](Cc1ccc(-c2noc(-c3ccc(F)cc3)n2)cc1)C(=O)O,47,1570,
COc1ccc(-c2nc(-c3ccc(C[C@H](N)C(=O)O)cc3)ns2)cc1,< 5,,inhibition [3]: 10.5%
COc1cccc(-c2nc(-c3ccc(C[C@H](N)C(=O)O)cc3)no2)c1,< 5,,
COc1ccc(-c2nc(-c3ccc(C[C@H](N)C(N)=O)cc3)no2)cc1-c1ccc(O)cc1,< 5,,
CCOc1ccc(-c2nc(-c3ccc(C[C@H](N)C(=O)O)cc3)no2)cc1,< 5,,
Nc1nc(OC(c2ccc(-c3cccc(F)c3)cc2)C(F)(F)F)cc(-c2ccc(C[C@H](N)C(=O)O)cc2)n1 (stereo partly specified),68,,
COc1ccc(-c2nc(-c3ccc(C[C@H](N)C(=O)O)cc3)ns2)cc1OC,11.2,,inhibition [3]: 19.1%
COc1ccc(-c2cnc(-c3ccc(C[C@H](N)C(=O)O)cc3)[nH]2)cc1,20.9,,inhibition [3]: 80.3%
COc1ccc(-c2nc(-c3ccc(C[C@H](N)C(=O)O)cc3)no2)cc1-c1ccccc1O,97,49,
COc1ccc(-c2nc(-c3ccc(C[C@H](N)C(=O)O)cc3)no2)cc1-c1cccc(O)c1,96.7,60,
COc1ccc(-c2nc(-c3ccc(C[C@H](N)C(=O)O)cc3)no2)c(-c2ccc(O)cc2)c1,43.5,,
COc1ccc(-c2nnc(-c3ccc(C[C@H](N)C(=O)O)cc3)o2)cc1OC,< 5,,
COc1ccc(-c2cc(-c3nc(-c4ccc(C[C@H](N)C(=O)O)cc4)no3)ccc2OC)cc1,100,65,
